ChEMBL document CHEMBL2069263, “Synthesis and characterization of quinoline-based thiosemicarbazones and correlation of cellular iron-binding efficacy to anti-tumor efficacy” (Bioorg Med Chem Lett, 2012)
The source made the active and inactive calls. The rule behind the calls is not given here.

Columns and labels:
NHDF = assay: Antiproliferative activity against human NHDF cells after 72 hrs by MTT assay; assay type: cell-based
In short: (§1)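 Cells (SK-N-MC neuroepithelioma, HCT116 colon cancer p53+/+ or p53−/−, normal human dermal fibroblasts) were exposed to compounds for 72 h and proliferation was measured by standard methods. IC50 is reported as mean ± SD of three experiments.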

SK-N-MC [1] = assay: Iron chelation activity in human SK-N-MC cells assessed as inhibition of 59Fe uptake from transferrin complex at 25 uM after 3 hrs by gamma scintillation counting relative to control; assay type: functional; design: scale not given: the % may be the effect or the level left
In short: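 SK-N-MC cells were incubated with 59Fe-transferrin, with or without chelator, for 3 h at 37 °C and washed 4 times with ice-cold PBS. Internalized 59Fe was taken as the pronase-resistant fraction after pronase (1 mg/mL, 30 min, 4 °C) and counted by γ-scintillation. Uptake is expressed relative to control, mean ± SD of three experiments.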

SK-N-MC [2] = assay: Antiproliferative activity against human SK-N-MC cells after 72 hrs by MTT assay; assay type: functional, cell-based; in short: as §1
HCT-116 [3] = assay: Antiproliferative activity against human HCT116 cells expressing p53 after 72 hrs by MTT assay; assay type: functional, cell-based; conditions: HCT-116, 72 h; in short: as §1
HCT-116 [4] = assay: Antiproliferative activity against p53-deficient human HCT116 cells after 72 hrs by MTT assay; assay type: functional, cell-based; conditions: HCT-116, 72 h; in short: as §1
SK-N-MC [5] = assay: Iron chelation activity in human SK-N-MC cells assessed as cellular 59Fe released at 25 uM incubated for 3 hrs post 59Fe-transferrin-labeling by gamma scintillation counting; assay type: functional
In short: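 SK-N-MC cells were prelabeled with 59Fe-transferrin for 3 h at 37 °C and washed 4 times with ice-cold PBS. They were then reincubated for 3 h at 37 °C with or without chelator. Released 59Fe was counted by scintillation counting. Results are mean ± SD of three experiments.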

[6] = Therapeutic index, ratio of IC50 for human NHDF cells to IC50 for human SK-N-MC cells; assay type: cell-based; conditions: NHDF cells and SK-N-MC cells, read-out: Ratio IC50
In short: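 Ratio of NHDF IC50 to SK-N-MC IC50. Both IC50s come from anti-proliferative assays after a 72 h incubation with the chelator. Each IC50 is the mean ± SD of three experiments.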

HCT-116 [7] = assay: Antiproliferative activity against human HCT116 cells expressing p53 assessed as cell survival at 0.5 nM after 9 days by clonogenic assay relative to control; assay type: functional
HCT-116 [8] = assay: Antiproliferative activity against human HCT116 cells expressing p53 assessed as cell survival at 1 nM after 9 days by clonogenic assay relative to control; assay type: functional
HCT-116 [9] = assay: Antiproliferative activity against p53-deficient human HCT116 cells assessed as cell survival at 20 uM after 9 days by clonogenic assay relative to control; assay type: functional
HCT-116 [10] = assay: Antiproliferative activity against p53-deficient human HCT116 cells assessed as cell survival at 30 uM after 9 days by clonogenic assay relative to control; assay type: functional
HCT-116 [11] = assay: Antiproliferative activity against p53-deficient human HCT116 cells assessed as cell survival at 40 uM after 9 days by clonogenic assay relative to control; assay type: functional
HCT-116 [12] = assay: Antiproliferative activity against human HCT116 cells expressing p53 assessed as cell survival at 40 uM after 9 days by clonogenic assay relative to control; assay type: functional
HCT-116 [13] = assay: Antiproliferative activity against human HCT116 cells expressing p53 assessed as cell survival at 25 uM after 9 days by clonogenic assay relative to control; assay type: functional
HCT-116 [14] = assay: Antiproliferative activity against human HCT116 cells expressing p53 assessed as cell survival at 50 uM after 9 days by clonogenic assay relative to control; assay type: functional
HCT-116 [15] = assay: Antiproliferative activity against human HCT116 cells expressing p53 assessed as cell survival at 30 uM after 9 days by clonogenic assay relative to control; assay type: functional
HCT-116 [16] = assay: Antiproliferative activity against p53-deficient human HCT116 cells assessed as cell survival at 25 uM after 9 days by clonogenic assay relative to control; assay type: functional
HCT-116 [17] = assay: Antiproliferative activity against human HCT116 cells expressing p53 assessed as cell survival at 20 uM after 9 days by clonogenic assay relative to control; assay type: functional
HCT-116 [18] = assay: Antiproliferative activity against p53-deficient human HCT116 cells assessed as cell survival at 50 uM after 9 days by clonogenic assay relative to control; assay type: functional
HCT-116 [19] = assay: Antiproliferative activity against human HCT116 cells expressing p53 assessed as cell survival at 5 nM after 9 days by clonogenic assay relative to control; assay type: functional

SMILES | IC50 (SK-N-MC [2]) | IC50 (HCT-116 [3]) | IC50 (HCT-116 [4]) | IC50 (NHDF) | Activity (SK-N-MC [1]) | Activity (SK-N-MC [5]) | also measured
CC(=O)N(O)CCCCCNC(=O)CCC(=O)N(O)CCCCCNC(=O)CCC(=O)N(O)CCCCCN [DEFEROXAMINE] | 12.5 µM | – | – | – | – | – | –
Oc1ccc2cccnc2c1/C=N/NC(=S)Nc1ccccc1 | 1.63 µM | 16.3 µM | 18.6 µM | 14.9 µM | 49% | – | –
CN(C)C(=S)N/N=C(/c1ccccc1)c1ccccn1 | – | – | – | – | – | – | fold change (FC) (HCT-116 [7]): 0.6762; fold change (FC) (HCT-116 [8]): 0.1273
CNC(=S)N/N=C/c1ccc2ccccc2n1 | > 12.5 µM | > 25 µM | > 25 µM | – | 49% | – | –
CNC(=S)N/N=C/c1ccc2cccc(O)c2n1 | > 12.5 µM | 1.71 µM | 2.17 µM | > 25 µM | 49% | inactive | –
Oc1cccc2ccc(/C=N/NC(=S)Nc3ccccc3)nc12 | > 12.5 µM | 25 µM | 20.9 µM | – | 49% | inactive | –
CCNC(=S)N/N=C/c1c(O)ccc2cccnc12 | 0.19 µM | > 25 µM | > 25 µM | > 25 µM | 24% | 33% | –
CNC(=S)N/N=C/c1c(O)ccc2cccnc12 | 0.62 µM | > 25 µM | 8.06 µM | > 25 µM | 45% | 33% | fold change (FC) (HCT-116 [9]): 0.06; fold change (FC) (HCT-116 [10]): 0.012; fold change (FC) (HCT-116 [11]): 0.004; fold change (FC) (HCT-116 [12]): 0.014; fold change (FC) (HCT-116 [13]): 0.041; fold change (FC) (HCT-116 [14]): 0; fold change (FC) (HCT-116 [15]): 0.039; fold change (FC) (HCT-116 [16]): 0.034; fold change (FC) (HCT-116 [17]): 0.05; fold change (FC) (HCT-116 [18]): 0
CN(C)C(=S)NN=C(c1ccccn1)c1ccccn1 | 0.014 µM | 0.002 µM | 0.005 µM | 15.4 µM | – | – | fold change (FC) (HCT-116 [7]): 1.0629; fold change (FC) (HCT-116 [8]): 0.8541; fold change (FC) (HCT-116 [19]): 0.1922

Further lines, with some results ahead:

IC50 (SK-N-MC [2]) | IC50 (HCT-116 [3]) | IC50 (HCT-116 [4]) | SMILES | IC50 (NHDF) | Activity (SK-N-MC [1]) | Activity (SK-N-MC [5]) | also measured
9.69 µM | > 15 µM | 0.27 µM | CN(C)C(=S)N/N=C/c1ccc2cccc(O)c2n1 | 15.8 µM | 14% | 33% | –
> 12.5 µM | 23.2 µM | 19.6 µM | CCNC(=S)N/N=C/c1ccc2ccccc2n1 | – | 49% | – | –
0.11 µM | 20.8 µM | > 25 µM | CN(C)C(=S)N/N=C/c1c(O)ccc2cccnc12 | 14.9 µM | 18% | 33% | selectivity ratio [6]: 131
> 12.5 µM | 2.62 µM | 3.15 µM | CCNC(=S)N/N=C/c1ccc2cccc(O)c2n1 | > 25 µM | 49% | inactive | –
1.3 µM | – | – | O=C(N/N=C/c1c(O)ccc2ccccc12)c1ccncc1 | – | – | – | –
0.81 µM | 4.86 µM | 0.37 µM | CN(C)C(=S)N/N=C/c1ccc2ccccc2n1 | 11.7 µM | 49% | – | selectivity ratio [6]: 14
> 12.5 µM | 22.3 µM | 21.4 µM | S=C(N/N=C/c1ccc2ccccc2n1)Nc1ccccc1 | – | – | inactive | –
